Results on 1 molecule are retold here after ChEMBL document CHEMBL1149254, “The discovery of orally active triaminotriazine aniline amides as inhibitors of p38 MAP kinase” (J Med Chem, 2004).

The subject of series [1] is THP-1. In words: Inhibition of LPS-induced TNFalpha production in human THP1 cells by ELISA. The format is functional, cell-based. An outline of the steps:
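THP-1 cells grown in RPMI 1640 with 10% FBS, 40000 cells/well. Compound or vehicle was added (1% DMSO final), then LPS at 1 μg/mL final. Cells were incubated overnight at 37 °C, 5% CO2. TNF in the supernatant was measured by sandwich ELISA: anti-human TNF capture, biotinylated polyclonal detection, streptavidin-peroxidase read-out.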
(In general: In an ELISA, binding on a coated surface is turned into a signal by an enzyme label.)

Series [2] concerns Mus musculus. The series is described as follows: Inhibition of LPS-induced TNFalpha release in BALB/c mouse at 5 mg/kg, po after 90 mins. Type of series: functional, organism-based. Further details: dose 5 mg/kg. An outline of the steps: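 Female BALB/c mice, 6–8 weeks old. Compound in 100% PEG 300 given by oral gavage 30 min before ip LPS (0.1 mL of 10 μg/mL in PBS). Blood was taken 90 min after LPS and serum TNF-α measured by ELISA. Mean ± SD, n = 8 mice per group.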

Series [3] in a line: Cytotoxicity against phytohemagglutininin-stimulated human T blast cells at 30 uM after 24 hrs relative to control. The format is cell-based. To be noted: t-cell. The essentials: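 PBMC T cells (1.25×10^6/mL) stimulated with 5 μg/mL PHA for 4 days to give dividing blasts. Blasts at 1.5×10^6/mL were exposed to 30 μM compound in RPMI with 10% FBS and 0.003% DMSO final, for 24 h at 37 °C, 5% CO2. Viability was read as metabolic activity by AlamarBlue and expressed relative to control.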

In series [4] the test system is Mus musculus. The series is described as follows: Inhibition of LPS-induced TNFalpha release in BALB/c mouse administered at 10 mg/kg before 30 mins of LPS challenge. The format is functional, organism-based. On the set-up: dose 10 mg/kg. The essentials: (§1)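 BALB/c mouse LPS-TNF model. Compound was given at 10 mpk at time points from 30 min to 10 h before LPS challenge, and TNF suppression was assessed at each pretreatment interval.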

The subject of series [5] is Mus musculus. The series is described as follows: Inhibition of LPS-induced TNFalpha release in BALB/c mouse administered at 10 mg/kg before 2 hrs of LPS challenge. Type of series: functional, organism-based. Further details: dose 10 mg/kg. The essentials:
as §1

Series [6] has as its target Mitogen-activated protein kinase 11 (Homo sapiens, UniProt Q15759). In words: Inhibition of human p38beta.
For series [7], the target named is T1, Inhibitor of nuclear factor kappa-B kinase subunit beta (Homo sapiens, UniProt O14920).
T1 sequence (O14920 whole entry): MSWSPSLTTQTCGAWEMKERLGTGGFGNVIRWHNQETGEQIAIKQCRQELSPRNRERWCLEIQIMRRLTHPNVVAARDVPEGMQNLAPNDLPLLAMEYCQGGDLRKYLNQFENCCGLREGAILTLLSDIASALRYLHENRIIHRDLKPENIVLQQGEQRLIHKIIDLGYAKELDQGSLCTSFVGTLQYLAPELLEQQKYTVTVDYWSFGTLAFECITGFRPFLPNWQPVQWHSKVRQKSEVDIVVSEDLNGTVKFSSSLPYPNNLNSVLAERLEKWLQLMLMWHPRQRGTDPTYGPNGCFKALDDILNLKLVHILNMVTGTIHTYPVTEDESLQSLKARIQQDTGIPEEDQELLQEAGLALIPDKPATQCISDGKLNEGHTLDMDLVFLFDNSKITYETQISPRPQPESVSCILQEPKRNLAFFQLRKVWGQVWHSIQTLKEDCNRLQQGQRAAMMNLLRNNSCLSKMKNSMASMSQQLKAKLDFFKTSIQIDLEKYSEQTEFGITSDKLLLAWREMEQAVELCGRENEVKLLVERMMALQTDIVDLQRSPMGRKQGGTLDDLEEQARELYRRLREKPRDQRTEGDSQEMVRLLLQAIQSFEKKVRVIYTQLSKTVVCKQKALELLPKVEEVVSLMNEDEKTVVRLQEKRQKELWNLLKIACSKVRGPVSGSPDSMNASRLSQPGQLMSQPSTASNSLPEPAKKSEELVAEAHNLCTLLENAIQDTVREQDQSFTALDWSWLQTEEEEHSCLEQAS
In words: Inhibition of human IKK2beta.

Series [8] has as its target MAP kinase-activated protein kinase 2 (Homo sapiens, UniProt P49137). The series is described as follows: Inhibition of MK2.
Series [9] has as its target T2, Tyrosine-protein kinase JAK3 (Homo sapiens, UniProt P52333).
T2 sequence (P52333 whole entry): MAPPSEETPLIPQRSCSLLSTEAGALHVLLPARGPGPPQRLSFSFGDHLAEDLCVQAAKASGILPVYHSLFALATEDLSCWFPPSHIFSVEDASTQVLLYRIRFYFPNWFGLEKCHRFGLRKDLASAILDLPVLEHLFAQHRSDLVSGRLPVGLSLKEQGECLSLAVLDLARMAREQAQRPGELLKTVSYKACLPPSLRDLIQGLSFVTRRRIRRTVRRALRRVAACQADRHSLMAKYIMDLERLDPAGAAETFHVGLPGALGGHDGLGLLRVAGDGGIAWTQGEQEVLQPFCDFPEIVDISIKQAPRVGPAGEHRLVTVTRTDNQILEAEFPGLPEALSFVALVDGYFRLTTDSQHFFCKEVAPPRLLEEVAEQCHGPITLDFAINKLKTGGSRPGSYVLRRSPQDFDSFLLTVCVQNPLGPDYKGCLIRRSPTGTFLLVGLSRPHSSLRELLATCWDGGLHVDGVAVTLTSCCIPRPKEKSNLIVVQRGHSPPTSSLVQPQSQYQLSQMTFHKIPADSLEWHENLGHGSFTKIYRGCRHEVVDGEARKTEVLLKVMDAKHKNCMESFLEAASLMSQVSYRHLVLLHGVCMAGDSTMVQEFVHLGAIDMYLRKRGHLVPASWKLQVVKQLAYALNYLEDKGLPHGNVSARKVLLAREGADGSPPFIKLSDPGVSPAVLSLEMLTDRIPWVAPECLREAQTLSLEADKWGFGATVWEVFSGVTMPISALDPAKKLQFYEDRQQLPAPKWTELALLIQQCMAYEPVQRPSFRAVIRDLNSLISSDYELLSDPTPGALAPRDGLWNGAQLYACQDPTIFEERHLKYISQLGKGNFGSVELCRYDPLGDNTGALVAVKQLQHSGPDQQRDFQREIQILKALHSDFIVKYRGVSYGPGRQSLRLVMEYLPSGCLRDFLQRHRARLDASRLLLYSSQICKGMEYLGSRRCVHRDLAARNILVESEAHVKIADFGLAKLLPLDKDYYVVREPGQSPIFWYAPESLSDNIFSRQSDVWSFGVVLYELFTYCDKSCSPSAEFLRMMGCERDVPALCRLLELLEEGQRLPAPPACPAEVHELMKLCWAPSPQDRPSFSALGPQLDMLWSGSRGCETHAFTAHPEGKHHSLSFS
In words: Inhibition of JAK3.

The target in series [10] is Protein kinase C delta type (Homo sapiens, UniProt Q05655). The series is described as follows: Inhibition of PKCdelta.
Protein kinase C delta type, sequence (Q05655 whole entry): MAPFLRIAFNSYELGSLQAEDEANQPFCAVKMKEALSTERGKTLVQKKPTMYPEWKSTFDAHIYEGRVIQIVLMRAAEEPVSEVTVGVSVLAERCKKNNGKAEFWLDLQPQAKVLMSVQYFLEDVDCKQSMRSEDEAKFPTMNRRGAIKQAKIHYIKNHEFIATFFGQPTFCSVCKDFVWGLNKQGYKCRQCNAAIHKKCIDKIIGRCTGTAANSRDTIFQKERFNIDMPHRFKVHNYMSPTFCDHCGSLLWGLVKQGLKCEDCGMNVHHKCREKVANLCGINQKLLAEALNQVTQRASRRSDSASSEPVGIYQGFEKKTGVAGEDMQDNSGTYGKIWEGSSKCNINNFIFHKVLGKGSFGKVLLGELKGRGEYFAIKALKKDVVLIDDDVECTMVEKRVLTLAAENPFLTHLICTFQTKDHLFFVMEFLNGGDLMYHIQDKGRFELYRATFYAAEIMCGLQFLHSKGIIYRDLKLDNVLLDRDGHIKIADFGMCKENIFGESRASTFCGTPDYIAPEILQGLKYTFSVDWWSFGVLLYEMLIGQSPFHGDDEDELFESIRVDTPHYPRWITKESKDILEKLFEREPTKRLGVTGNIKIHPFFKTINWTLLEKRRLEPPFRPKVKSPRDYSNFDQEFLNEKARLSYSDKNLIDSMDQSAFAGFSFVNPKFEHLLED
Series [11] deals with Vascular endothelial growth factor receptor 2 (Homo sapiens, UniProt P35968). The series is described as follows: Inhibition of KDR.
Vascular endothelial growth factor receptor 2, sequence (P35968 whole entry): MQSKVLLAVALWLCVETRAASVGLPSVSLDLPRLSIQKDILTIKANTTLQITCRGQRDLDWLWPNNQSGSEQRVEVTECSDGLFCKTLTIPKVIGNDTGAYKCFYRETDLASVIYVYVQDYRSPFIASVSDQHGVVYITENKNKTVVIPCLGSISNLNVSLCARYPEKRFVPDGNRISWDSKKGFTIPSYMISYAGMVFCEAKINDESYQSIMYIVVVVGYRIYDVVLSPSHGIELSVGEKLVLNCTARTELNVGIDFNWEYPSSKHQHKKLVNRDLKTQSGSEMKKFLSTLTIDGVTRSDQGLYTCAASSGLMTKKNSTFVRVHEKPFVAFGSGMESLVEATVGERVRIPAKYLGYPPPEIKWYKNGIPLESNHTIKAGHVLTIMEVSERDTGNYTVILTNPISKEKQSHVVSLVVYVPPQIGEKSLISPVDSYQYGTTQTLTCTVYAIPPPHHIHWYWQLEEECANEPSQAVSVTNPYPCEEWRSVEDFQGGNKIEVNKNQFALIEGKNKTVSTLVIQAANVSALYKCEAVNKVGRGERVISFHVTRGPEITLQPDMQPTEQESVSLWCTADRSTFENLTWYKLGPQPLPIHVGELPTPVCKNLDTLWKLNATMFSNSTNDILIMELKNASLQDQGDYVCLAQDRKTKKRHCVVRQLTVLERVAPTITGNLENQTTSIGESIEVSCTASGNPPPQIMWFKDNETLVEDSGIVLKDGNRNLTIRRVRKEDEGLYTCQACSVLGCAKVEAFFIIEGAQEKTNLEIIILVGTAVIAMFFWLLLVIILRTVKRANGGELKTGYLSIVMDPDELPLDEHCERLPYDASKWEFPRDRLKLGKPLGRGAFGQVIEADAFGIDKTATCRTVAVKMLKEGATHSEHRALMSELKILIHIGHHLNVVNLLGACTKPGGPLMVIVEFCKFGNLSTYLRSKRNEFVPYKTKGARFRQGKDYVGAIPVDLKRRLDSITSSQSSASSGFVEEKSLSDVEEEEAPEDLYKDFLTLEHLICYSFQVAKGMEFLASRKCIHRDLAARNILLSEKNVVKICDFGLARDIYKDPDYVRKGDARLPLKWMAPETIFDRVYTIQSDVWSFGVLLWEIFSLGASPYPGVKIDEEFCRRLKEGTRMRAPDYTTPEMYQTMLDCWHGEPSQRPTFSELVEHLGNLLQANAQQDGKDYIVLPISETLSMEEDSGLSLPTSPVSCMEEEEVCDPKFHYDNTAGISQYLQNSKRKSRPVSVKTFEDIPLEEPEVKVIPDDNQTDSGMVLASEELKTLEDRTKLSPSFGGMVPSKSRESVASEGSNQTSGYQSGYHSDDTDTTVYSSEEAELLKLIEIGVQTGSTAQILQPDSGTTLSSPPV
The nature of series [12]: Metabolic stability in mouse liver microsomes. Type of series: ADME, Microsome. In general terms: Microsomes from liver hold many membrane-bound enzymes, among them those of drug oxidation.
The nature of series [13]: Clearance in mouse. The settings on record: in vivo. Type of series: ADME, organism-based.
A short description of series [14]: Half life in mouse. Type of series: ADME, organism-based. The settings on record: in vivo.

Calls of active or inactive are those of the source. The rule behind the calls is not given here. Where only a bound is given, the exact number is not on record here.

Mitogen-activated protein kinase 11, sequence (Q15759 whole entry): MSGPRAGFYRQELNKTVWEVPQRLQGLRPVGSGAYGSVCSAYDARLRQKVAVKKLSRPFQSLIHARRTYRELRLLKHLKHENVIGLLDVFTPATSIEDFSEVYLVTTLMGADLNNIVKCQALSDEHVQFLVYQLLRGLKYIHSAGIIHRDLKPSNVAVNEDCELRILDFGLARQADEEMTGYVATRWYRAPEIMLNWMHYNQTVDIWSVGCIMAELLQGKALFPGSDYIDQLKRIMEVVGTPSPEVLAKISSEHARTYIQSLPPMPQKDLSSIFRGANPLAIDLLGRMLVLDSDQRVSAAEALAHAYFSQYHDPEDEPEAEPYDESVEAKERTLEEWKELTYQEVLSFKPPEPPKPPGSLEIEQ
MAP kinase-activated protein kinase 2, sequence (P49137 whole entry): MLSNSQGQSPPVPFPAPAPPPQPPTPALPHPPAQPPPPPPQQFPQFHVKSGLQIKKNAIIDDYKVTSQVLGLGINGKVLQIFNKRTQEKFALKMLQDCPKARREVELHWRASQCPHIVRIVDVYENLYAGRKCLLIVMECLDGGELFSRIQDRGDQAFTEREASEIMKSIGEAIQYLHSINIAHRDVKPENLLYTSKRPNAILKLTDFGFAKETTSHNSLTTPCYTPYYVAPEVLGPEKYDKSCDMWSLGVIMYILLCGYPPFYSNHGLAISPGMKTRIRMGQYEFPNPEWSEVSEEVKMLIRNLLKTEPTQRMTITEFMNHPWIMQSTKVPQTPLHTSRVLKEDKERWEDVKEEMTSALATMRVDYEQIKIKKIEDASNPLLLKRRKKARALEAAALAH

For `CONC(=O)c1ccc(C)c(Nc2nc(N(C)CC(C)(C)C)nc(N3CCCN(C)CC3)n2)c1`, the 50% inhibitory concentration (IC50) in [1] is 85 nM; in series [6], 22 nM; in series [7], over 10 µM; in [8], over 10 µM; in [9] it was over 10 µM; in series [10], over 10 µM. This molecule yielded a half-maximal inhibitory concentration (IC50) in series [11] of over 10 µM. Besides, the outcome in [2], in series [4] and in series [5] was Active. Moreover, in [3], the Activity worked out at 70%. The molecule also returned a Stability in [12] of 0.8 nmol/mg/min. The clearance in series [13] was 107 mL/min/kg. Further, in series [14], the half-life was 42 min.

The IC50 is the concentration that gives 50% inhibition. A higher IC50 goes with a need for much substance. By clearance is commonly meant a measure of how efficiently the substance is removed, as volume per time. A high value points to efficient removal. As usually defined, the half-life is the time in which the quantity being followed falls by half. A higher half-life goes with slow decline.
